The source of these data is ChEMBL document CHEMBL1141909, “3-Arylidene-1-(4-nitrophenylmethylene)-3,4-dihydro-1H-naphthalen-2-ones and related compounds displaying selective toxicity and reversal of multidrug resistance in neoplastic cells” (2005).

The nature of test [1]: Effect of compound on multidrug resistance in murine L-5178 cells at 10 ug/ml concentration; expressed as fluorescence activity ratio (treated/untreated cells). Type of test: functional, Mus musculus.
Test [2] can be described thus: Concentration for 50% cytotoxicity towards malignant cells expressed in HSG neoplastic cell line. Type of test: functional. The conditions noted are these: Homo sapiens. The essentials:
(§1)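 Human oral squamous carcinoma HSC-2 and HSC-3 and submandibular gland carcinoma HSG cells were grown in DMEM with 10% heat-inactivated FBS. Near-confluent cells were exposed to various compound concentrations for 24 h. Viable cells were read by MTT (absorbance of stained lysate at 540). CC50 came from dose-response curves as the mean of duplicates.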

Test [3] can be described thus: Effect of compound on multidrug resistance in colon320 neoplasm cells at 4 ug/ml concentration; expressed as fluorescence activity ratio (treated/untreated cells). It is filed as functional, Homo sapiens.
Test [4] can be described thus: Selectivity index of compound towards human malignant cell lines. Type of test: functional.
Test [5] is described as follows: Concentration for 50% cytotoxicity towards malignant cells expressed in HSC-2 neoplastic cell line. It is filed as functional. To be noted: Homo sapiens. In short, it runs like this: as §1
Test [6] is described as follows: Concentration for 50% cytotoxicity towards nonmalignant cells expressed in HPLF normal periodontal ligament fibroblasts. To be noted: Homo sapiens.
Test [7] can be described thus: Effect of compound on multidrug resistance in murine L-5178 cells at 40 ug/ml concentration; expressed as fluorescence activity ratio (treated/untreated cells). It is filed as functional, Mus musculus.
Test [8] concerns HSC-3. The test can be described thus: Concentration for 50% cytotoxicity towards malignant cells expressed in HSC-3 neoplastic cell line. Type of test: functional. The conditions noted are these: Homo sapiens. In short, it runs like this: as §1
The test system of test [9] is HL-60. The test can be described thus: Concentration for 50% cytotoxicity towards malignant cells expressed in HL-60 neoplastic cell line. It is filed as functional. To be noted: Homo sapiens. The essentials: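 Human promyelocytic leukaemia HL-60 cells were grown in RPMI1640 with 10% FBS and exposed to various compound concentrations for 24 h. Viable cell number was counted by trypan blue exclusion. CC50 was taken from dose-response curves, mean of duplicate determinations.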

The nature of test [10]: Effect of compound on multidrug resistance in colon320 neoplasm cells at 40 ug/ml concentration; expressed as fluorescence activity ratio (treated/untreated cells). It is filed as functional, Homo sapiens.
Test [11] in a line: Concentration for 50% cytotoxicity towards nonmalignant cells expressed in HPC normal pulp cells. The conditions noted are these: Homo sapiens.
Test [12] can be described thus: Effect of compound on multidrug resistance in murine L-5178 cells at 4 ug/ml concentration; expressed as fluorescence activity ratio (treated/untreated cells). Type of test: functional, Mus musculus.
The nature of test [13]: Concentration for 50% cytotoxicity towards nonmalignant cells expressed in HGF normal gingival fibroblasts. The conditions noted are these: Homo sapiens.

`COc1ccc(CCN(C)CCCC(C#N)(c2ccc(OC)c(OC)c2)C(C)C)cc1OC` (stereo not drawn) [VERAPAMIL]: the Effect in [1] was 38.2.
As for `COc1ccc(/C=C2\Cc3ccccc3/C(=C\c3ccc([N+](=O)[O-])cc3)C2=O)cc1OC`, the 50% cytotoxic concentration (CC50) in test [2] was 4.4 µM; in [5], 920 nM; in test [6] it was greater than 400 µM; in [8] it was 4.2 µM; in test [9], 560 nM; in test [11] it was greater than 400 µM. The molecule also came in with a CC50 in [13] greater than 400 µM. Also, the Effect in test [3] is 7.19; in test [7] it was 55.9; in test [10] it was 11.4; in [12] it was 44.1. Besides, the SI in test [4] is greater than 159.

Broadly, the CC50 is the concentration that lowers cell viability or growth by half. High values mean better tolerance by the cells, low ones harm at low concentration.
